Test results taken from ChEMBL document CHEMBL2390828, “Synthesis and biological characterization of spiro[2H-(1,3)-benzoxazine-2,4'-piperidine] based histone deacetylase inhibitors” (Eur J Med Chem, 2013).

Columns and labels:
[1] = Metabolic stability in human liver microsomes after 30 mins by LC-MS/MS analysis; type: ADME, Microsome; details: read-out: Stability
How it was run: (§1)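 Compounds were incubated with mouse or human liver microsomal preparation for 30 min at 37 °C. The reaction was stopped with CH3CN. Unmetabolized compound was quantified by LC-MS/MS in MRM mode and reported as percent remaining. Replicates n ≥ 2, mean values given.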

[2] = molecular target: Voltage-gated inwardly rectifying potassium channel KCNH2 (Homo sapiens, UniProt Q12809); assay: Displacement of [3H]astemizole from human ERG channel transfected in HEK293 cells after 60 mins by liquid scintillation counting analysis; type: cell-based
Voltage-gated inwardly rectifying potassium channel KCNH2, sequence (Q12809 whole entry): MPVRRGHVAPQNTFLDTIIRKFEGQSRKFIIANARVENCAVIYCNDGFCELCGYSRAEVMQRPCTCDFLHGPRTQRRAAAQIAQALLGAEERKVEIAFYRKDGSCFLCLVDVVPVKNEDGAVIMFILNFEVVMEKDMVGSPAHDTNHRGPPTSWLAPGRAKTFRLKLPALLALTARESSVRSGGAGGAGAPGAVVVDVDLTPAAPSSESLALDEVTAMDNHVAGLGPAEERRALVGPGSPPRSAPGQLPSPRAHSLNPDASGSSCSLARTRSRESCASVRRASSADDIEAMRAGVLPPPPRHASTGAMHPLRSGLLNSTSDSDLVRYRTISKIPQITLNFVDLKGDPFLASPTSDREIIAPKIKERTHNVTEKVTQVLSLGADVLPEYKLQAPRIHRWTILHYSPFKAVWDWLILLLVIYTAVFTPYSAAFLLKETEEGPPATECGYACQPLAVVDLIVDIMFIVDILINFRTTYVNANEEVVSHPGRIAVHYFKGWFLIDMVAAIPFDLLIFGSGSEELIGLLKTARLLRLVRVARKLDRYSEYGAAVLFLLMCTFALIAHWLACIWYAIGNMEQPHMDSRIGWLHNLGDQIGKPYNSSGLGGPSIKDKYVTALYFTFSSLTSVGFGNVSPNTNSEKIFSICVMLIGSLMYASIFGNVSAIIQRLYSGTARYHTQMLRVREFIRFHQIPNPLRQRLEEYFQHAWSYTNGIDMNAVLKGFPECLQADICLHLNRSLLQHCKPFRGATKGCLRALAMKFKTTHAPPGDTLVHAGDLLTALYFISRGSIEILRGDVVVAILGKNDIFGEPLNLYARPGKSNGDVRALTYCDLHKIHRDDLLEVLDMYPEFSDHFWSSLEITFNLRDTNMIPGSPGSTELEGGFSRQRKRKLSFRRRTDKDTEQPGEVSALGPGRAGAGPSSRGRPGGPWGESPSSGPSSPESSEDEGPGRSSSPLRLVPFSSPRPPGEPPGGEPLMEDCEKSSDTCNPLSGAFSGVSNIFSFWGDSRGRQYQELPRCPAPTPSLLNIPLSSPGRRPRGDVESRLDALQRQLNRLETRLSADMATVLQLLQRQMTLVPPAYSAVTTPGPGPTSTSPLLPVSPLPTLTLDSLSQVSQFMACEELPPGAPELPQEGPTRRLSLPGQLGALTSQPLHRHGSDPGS

[3] = molecular target: Histone deacetylase 2 (Homo sapiens, UniProt Q92769); assay: Inhibition of HDAC2 (unknown origin)
Histone deacetylase 2, sequence (Q92769 whole entry): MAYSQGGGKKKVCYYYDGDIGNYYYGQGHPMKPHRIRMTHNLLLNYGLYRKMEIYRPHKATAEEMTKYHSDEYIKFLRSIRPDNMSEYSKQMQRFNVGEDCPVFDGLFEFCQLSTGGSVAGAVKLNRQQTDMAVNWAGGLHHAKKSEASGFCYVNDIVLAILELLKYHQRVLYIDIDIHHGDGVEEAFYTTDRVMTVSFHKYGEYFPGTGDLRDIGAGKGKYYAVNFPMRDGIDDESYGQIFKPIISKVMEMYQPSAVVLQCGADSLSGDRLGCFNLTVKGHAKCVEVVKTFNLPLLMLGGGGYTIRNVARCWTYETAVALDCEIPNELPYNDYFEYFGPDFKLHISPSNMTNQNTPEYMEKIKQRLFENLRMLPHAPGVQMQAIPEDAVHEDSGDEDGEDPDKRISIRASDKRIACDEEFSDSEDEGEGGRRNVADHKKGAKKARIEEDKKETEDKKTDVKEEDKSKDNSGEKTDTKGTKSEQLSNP

[4] = Permeability from apical to basolateral side across human Caco2 cells after 2 hrs by LC-MS analysis; type: ADME, cell-based; details: Caco-2, read-out: permeability
[5] = molecular target: Histone deacetylase 3 (Homo sapiens, UniProt O15379); assay: Inhibition of HDAC3 (unknown origin)
Histone deacetylase 3, sequence (O15379 whole entry): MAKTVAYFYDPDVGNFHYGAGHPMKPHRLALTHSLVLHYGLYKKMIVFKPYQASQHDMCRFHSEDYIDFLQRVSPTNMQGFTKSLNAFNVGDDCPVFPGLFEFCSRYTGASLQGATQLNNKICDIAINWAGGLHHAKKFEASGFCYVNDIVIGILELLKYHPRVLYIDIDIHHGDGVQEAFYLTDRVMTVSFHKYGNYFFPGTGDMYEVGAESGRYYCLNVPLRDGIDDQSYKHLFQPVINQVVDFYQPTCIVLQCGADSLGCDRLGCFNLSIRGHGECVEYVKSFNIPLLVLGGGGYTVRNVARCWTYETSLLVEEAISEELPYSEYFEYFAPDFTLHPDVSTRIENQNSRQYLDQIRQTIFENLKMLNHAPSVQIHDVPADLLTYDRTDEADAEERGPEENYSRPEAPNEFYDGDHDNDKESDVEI

[6] = system: Mus musculus; assay: Cmax in CD1 mouse at 15 mg/kg, po; details: mouse, in vivo
[7] = Metabolic stability in mouse liver microsomes after 30 mins by LC-MS/MS analysis; type: ADME, Microsome; details: read-out: Stability; how it was run: as §1
[8] = molecular target: T1, Protein deacetylase HDAC6 (Homo sapiens, UniProt Q9UBN7); assay: Inhibition of HDAC6 (unknown origin)
T1 sequence (Q9UBN7 whole entry): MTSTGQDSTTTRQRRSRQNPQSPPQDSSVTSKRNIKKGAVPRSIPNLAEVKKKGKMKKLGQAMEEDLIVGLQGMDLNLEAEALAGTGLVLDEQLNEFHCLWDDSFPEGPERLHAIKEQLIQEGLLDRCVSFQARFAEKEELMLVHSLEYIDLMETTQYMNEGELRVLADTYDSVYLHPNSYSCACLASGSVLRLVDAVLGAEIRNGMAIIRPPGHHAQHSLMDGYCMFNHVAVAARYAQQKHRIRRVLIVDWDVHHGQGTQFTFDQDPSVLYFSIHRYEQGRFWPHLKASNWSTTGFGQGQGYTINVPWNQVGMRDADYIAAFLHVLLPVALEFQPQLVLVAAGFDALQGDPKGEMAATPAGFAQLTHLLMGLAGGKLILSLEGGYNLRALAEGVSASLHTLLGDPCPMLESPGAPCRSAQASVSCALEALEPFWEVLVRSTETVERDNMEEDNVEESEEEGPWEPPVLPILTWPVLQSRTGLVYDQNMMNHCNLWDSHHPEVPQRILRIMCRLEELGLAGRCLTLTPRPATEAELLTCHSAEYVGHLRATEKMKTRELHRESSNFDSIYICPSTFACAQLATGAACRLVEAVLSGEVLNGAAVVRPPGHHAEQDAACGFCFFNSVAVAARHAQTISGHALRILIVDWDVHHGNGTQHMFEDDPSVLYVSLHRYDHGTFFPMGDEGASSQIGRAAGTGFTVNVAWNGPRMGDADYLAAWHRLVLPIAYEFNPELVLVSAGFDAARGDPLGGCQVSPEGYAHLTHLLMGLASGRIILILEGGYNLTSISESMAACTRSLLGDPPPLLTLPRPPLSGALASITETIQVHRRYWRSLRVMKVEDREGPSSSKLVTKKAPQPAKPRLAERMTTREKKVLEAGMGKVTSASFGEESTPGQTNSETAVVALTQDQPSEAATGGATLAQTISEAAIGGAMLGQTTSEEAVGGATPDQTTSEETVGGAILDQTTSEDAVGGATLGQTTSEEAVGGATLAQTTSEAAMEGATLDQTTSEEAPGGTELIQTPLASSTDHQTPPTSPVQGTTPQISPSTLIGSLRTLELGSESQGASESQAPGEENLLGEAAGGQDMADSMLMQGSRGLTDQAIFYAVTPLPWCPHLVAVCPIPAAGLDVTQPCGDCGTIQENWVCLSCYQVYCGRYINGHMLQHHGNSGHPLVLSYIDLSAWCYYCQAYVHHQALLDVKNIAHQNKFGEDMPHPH

[9] = Oral bioavailability in CD1 mouse at 15 mg/kg; details: in vivo

remaining at 0.5 h [1]: 55%
IC50 [3]: 270 nM
Papp A→B at 2 h [4]: 5.6 ×10⁻⁶ cm/s
IC50 [5]: 65 nM
Cmax [6]: 823 nM
remaining at 0.5 h [7]: 32%
IC50 [8]: 103 nM
bioavailability [9]: 31.5%
Structure (SMILES): O=C(/C=C/c1ccc2c(c1)C(=O)CC1(CCN(Cc3ccccc3)CC1)O2)NO
IC50 [2]: 3810 nM
